From ChEMBL document CHEMBL4622869, “Discovery and structure-activity relationships study of positive allosteric modulators of the M3 muscarinic acetylcholine receptor” (Bioorg Med Chem, 2020)

What was measured:
[1] = biological target: T1, Muscarinic acetylcholine receptor M4 (Homo sapiens) (UniProt P08173); experiment: (§1) Positive allosteric modulation of recombinant human muscarinic acetylcholine receptor M4 expressed in CHOK1 cells coexpressing G-alpha16 assessed as increase in carbachol-induced intracellular calcium flux at 10 uM preincubated for 5 mins followed by carbachol addition by Fluo4-AM dye based FLIPR assay relative to carbachol; assay type: functional, cell-based; conditions: CHO-K1
T1 sequence (whole entry): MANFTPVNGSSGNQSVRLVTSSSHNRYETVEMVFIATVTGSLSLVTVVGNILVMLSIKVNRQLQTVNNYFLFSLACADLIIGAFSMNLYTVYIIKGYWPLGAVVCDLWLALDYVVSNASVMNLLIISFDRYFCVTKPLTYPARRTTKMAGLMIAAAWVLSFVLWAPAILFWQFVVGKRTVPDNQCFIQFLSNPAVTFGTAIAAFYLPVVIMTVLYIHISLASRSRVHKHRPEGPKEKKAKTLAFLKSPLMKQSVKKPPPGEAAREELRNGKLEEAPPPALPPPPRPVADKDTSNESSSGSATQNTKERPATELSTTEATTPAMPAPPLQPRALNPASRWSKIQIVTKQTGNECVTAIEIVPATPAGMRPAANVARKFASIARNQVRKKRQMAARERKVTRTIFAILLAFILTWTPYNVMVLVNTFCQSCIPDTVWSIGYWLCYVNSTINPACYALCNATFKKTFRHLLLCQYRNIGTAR
Summary of the method: (§2)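 CHO-K1 cells stably expressing human or rat M1–M5; M2 and M4 lines also co-express human Gα16. Cells loaded with 3.1 μM Fluo-4 AM in HBSS/20 mM HEPES pH 7.5/BSA/2.5 mM probenecid for ~2 h at room temperature. Test substance at 10 μM final, then carbachol (0.0024 nM–100 μM) ~5 min later; Ca2+ read by FLIPR Tetra. Fold shift = carbachol EC50 without / with test substance, from logistic fits.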

[2] = biological target: Muscarinic acetylcholine receptor M3 (Rattus norvegicus) (UniProt P08483); experiment: Positive allosteric modulation of muscarinic acetylcholine receptor M3 in Sprague-Dawley rat urinary bladder assessed as increase in 8 Hz electrical field stimulation-induced bladder contraction
Chain of Muscarinic acetylcholine receptor M3 (Rattus norvegicus) (P08483 whole entry, looked up): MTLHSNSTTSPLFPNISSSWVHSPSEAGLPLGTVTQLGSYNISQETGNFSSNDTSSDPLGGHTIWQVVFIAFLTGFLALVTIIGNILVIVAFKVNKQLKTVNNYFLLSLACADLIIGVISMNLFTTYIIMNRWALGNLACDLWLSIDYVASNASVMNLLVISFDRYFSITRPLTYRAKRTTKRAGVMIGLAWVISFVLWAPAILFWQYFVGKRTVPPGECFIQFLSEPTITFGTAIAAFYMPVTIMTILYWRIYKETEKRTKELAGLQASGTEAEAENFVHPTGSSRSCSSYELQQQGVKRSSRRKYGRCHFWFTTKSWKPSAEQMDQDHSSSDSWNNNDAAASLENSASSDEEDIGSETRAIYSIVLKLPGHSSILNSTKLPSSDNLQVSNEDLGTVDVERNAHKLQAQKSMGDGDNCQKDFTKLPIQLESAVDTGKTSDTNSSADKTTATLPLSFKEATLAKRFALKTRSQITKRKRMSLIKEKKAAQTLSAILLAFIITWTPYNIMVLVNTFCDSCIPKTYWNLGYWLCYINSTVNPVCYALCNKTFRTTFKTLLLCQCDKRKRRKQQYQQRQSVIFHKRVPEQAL
Summary of the method: (§3)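 Female Sprague-Dawley rats, 9–10 weeks old. Longitudinal bladder strips (~10×2 mm) in Krebs at 37°C, gassed with 95% O2/5% CO2. EFS at 8 Hz, 10 s trains, 0.3 ms pulses, voltage set to give about half-maximal response. Drug added cumulatively at 1, 3 and 10 μM, 10 stimulations per concentration. Contraction = peak minus basal tone, averaged over the last 3 contractions and compared with pre-drug value (n=7).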

[3] = biological target: T2, Muscarinic acetylcholine receptor M4 (Rattus norvegicus) (UniProt P08485); experiment: as §1, with “rat” for “human”; assay type: functional, cell-based; conditions: CHO-K1; summary of the method: as §2
T2 sequence (whole entry): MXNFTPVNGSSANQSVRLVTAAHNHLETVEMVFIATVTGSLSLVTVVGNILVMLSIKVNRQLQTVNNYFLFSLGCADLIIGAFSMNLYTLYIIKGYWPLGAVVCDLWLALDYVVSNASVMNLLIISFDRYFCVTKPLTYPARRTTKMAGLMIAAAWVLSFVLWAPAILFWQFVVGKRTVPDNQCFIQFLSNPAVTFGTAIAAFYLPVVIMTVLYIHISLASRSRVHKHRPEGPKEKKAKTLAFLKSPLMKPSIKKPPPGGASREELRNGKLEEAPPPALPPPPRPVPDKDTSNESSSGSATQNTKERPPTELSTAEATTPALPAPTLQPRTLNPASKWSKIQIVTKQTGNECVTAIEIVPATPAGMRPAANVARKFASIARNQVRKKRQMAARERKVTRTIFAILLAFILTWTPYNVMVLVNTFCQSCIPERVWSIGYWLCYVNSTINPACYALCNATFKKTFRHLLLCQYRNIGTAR

[4] = Half life in Crl:CD(SD) rat at 1 mg/kg, po measured up to 24 hrs by LC-MS/MS analysis; assay type: ADME, organism-based; conditions: in vivo
Summary of the method: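 Male Crl:CD(SD) rats, 8 weeks old, food deprived (n=4); iv 0.3 mg/kg or po 1 mg/kg in DMF/propylene glycol/water for injection (1/1/8) containing 1 M NaOH (2 equivalents). Plasma sampled to 24 h, assayed by validated LC-MS/MS. Parameters from each animal by noncompartmental analysis, reported as means.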

[5] = biological target: T3, Muscarinic acetylcholine receptor M2 (Homo sapiens) (UniProt P08172); experiment: as §1, with “M2” for “M4”, “Fluo4-AM” for “Fluo4-AM dye”; assay type: functional, cell-based; conditions: CHO-K1; summary of the method: as §2
T3 sequence (whole entry): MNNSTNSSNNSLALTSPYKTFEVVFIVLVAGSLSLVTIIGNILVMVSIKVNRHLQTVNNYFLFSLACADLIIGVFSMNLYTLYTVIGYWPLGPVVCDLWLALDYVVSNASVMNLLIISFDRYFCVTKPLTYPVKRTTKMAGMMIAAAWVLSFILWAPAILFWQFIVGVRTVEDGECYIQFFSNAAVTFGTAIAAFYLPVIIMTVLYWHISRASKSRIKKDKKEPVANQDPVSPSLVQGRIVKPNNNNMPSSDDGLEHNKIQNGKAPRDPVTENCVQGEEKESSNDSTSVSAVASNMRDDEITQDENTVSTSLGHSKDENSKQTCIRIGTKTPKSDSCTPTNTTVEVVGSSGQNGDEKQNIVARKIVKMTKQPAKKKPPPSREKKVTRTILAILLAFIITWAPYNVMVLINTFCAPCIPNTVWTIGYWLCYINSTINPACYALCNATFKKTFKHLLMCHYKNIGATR

[6] = biological target: Muscarinic acetylcholine receptor M3 (Rattus norvegicus) (UniProt P08483); experiment: Positive allosteric modulation of muscarinic acetylcholine receptor M3 in Sprague-Dawley rat urinary bladder assessed as increase in 8 Hz electrical field stimulation-induced bladder contraction by measuring tension of isolated bladder contraction at 3 uM (reference value: 2.21 +/- 0.26 g); summary of the method: as §3
[7] = biological target: T4, Muscarinic acetylcholine receptor M5 (Homo sapiens) (UniProt P08912); experiment: as §1, with “M5” for “M4”, “cells” for “cells coexpressing G-alpha16”; assay type: functional, cell-based; conditions: CHO-K1; summary of the method: as §2
T4 sequence (whole entry): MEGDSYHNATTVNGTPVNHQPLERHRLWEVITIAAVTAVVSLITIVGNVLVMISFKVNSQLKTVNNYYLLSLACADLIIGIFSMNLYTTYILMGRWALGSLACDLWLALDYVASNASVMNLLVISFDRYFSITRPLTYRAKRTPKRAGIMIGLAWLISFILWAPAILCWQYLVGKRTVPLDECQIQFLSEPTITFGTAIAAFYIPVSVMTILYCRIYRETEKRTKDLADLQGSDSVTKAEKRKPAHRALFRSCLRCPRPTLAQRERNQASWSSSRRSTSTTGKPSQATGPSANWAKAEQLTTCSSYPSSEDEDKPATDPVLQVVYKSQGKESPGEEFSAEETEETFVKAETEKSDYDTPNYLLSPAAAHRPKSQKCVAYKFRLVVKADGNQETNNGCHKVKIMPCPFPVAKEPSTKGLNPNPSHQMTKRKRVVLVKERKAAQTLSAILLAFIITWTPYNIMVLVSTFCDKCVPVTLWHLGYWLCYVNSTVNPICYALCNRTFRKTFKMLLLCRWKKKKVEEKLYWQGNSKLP

fold change (FC) [1]: 1
Activity [2]: Dose-dependent effect
fold change (FC) [3]: 0.7
half-life [4]: 2.16 h
fold change (FC) [5]: 1.3
Activity [6]: 2.79 g
fold change (FC) [7]: 94
SMILES: CC[C@@H]1CCCN1Cc1sc(NC(=O)c2cnc(N3CCC(C(=O)O)CC3)cn2)nc1-c1ccc(OC)c(C(F)(F)F)c1.Cl.Cl
